The text below walks through data of ChEMBL document CHEMBL1133534, “1,3-Diaryl-4,5,6,7-tetrahydro-2H-isoindole derivatives: a new series of potent and selective COX-2 inhibitors in which a sulfonyl group is not a structural requisite” (J Med Chem, 2000).

SMILES strings stand for the structures.

The target in series [1] is T1, Prostaglandin G/H synthase 2 (Mus musculus, UniProt Q05769).
T1 sequence (Q05769 whole entry): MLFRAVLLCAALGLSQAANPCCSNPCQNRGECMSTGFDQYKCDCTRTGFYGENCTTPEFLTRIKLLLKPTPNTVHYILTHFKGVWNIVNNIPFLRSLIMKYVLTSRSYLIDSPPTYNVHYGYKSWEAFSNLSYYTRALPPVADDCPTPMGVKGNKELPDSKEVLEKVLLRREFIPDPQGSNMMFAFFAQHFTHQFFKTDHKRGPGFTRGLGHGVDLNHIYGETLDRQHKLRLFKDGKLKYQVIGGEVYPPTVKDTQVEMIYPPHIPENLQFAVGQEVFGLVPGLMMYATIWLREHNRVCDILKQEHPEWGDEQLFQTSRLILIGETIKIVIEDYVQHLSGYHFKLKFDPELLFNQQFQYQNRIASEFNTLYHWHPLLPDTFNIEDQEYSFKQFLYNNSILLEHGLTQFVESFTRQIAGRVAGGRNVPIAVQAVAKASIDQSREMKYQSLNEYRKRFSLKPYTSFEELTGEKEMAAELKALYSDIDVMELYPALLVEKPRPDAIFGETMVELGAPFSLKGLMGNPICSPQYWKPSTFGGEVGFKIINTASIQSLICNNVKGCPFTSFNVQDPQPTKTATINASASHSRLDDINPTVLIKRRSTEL
Kind of series: Inhibition against prostaglandin G/H synthase 2 from mouse resident macrophages.

Series [2] relates to Rattus norvegicus. Kind of series: Inhibition of edema after oral administration at 2 mg/kg, twice daily. The format is functional. In short, it runs like this: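 Adjuvant-induced arthritis in female Lewis rats. Compound was given orally at 2 mg/kg twice daily, and noninjected paw edema inhibition was read at day 21, 10 rats/group.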
For series [3], the species on record is Mus musculus. Put plainly: Compound was evaluated for its effective dose to inhibit gastric PGE-2. Particulars: Stomach. The format is tissue-based. The procedure, abridged:
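Mice with air pouches (18 h old) were dosed orally with compound or vehicle. After 1 h, 500 µL sterile 1% carrageenan was injected into the pouch, and mice were killed 5 h later. Pouch lavage (heparinized HBSS) was cooled on ice, and PGE2 was measured by EIA after solid-phase extraction. Excised stomachs were rinsed and incubated 15 min in PBS, and supernatant PGE2 was measured by EIA. ED50 from 3 or 4 doses, at least 8 mice/group.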

For series [4], the species on record is Mus musculus. Kind of series: Compound was evaluated for its effective dose to inhibit exudate PGE-2. In short, it runs like this: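 Mice given compound or vehicle orally 18 h after air-pouch induction; 1 h later 500 µL sterile 1% carrageenan injected into pouch; sacrifice 5 h after carrageenan. Pouch lavaged with 2 mL heparinized HBSS, kept on ice, PGE2 measured by EIA after solid-phase extraction. ED50 from 3 or 4 dose points, at least 8 mice/group.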

In series [5] the target is T2, Prostaglandin G/H synthase 1 (Mus musculus, UniProt P22437).
T2 sequence (P22437 whole entry): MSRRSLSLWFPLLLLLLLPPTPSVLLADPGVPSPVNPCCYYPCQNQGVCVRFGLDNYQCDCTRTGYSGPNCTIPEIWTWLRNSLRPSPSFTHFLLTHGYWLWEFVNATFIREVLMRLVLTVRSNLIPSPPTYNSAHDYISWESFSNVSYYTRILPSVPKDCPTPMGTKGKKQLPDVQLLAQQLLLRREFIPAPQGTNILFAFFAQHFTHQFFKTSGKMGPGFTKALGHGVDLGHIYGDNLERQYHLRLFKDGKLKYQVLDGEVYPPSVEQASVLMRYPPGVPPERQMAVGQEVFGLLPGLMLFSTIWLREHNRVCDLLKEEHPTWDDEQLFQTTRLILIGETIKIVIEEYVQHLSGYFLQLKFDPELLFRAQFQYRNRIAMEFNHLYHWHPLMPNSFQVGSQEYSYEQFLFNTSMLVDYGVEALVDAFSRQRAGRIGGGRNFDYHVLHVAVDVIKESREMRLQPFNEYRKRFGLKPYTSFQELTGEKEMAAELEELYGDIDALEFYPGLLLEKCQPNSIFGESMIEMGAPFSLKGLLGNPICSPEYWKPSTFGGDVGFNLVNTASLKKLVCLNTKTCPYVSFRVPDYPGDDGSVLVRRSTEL
Put plainly: Inhibition against prostaglandin G/H synthase 1 from mouse resident macrophages.

The nature of series [6]: Gastric toxicity of the compound. The procedure, abridged: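 Male Swiss mice, fasted overnight with water, were dosed orally at 400 mg/kg or given vehicle, and killed by cervical dislocation 5 h later. The stomach was opened and mucosal damage scored blind from 0 (normal) to 5 (perforation). Mean ± SEM, 8 animals/group.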

As to `Fc1ccc(-c2[nH]c(-c3ccc(F)cc3)c3c2CCC3)cc1`, the figures for the 50% inhibitory concentration (IC50) in series [1] and in series [5] were 2.9 nM and 100 nM, respectively. This compound also showed an inhibition in vivo at 2 mg/kg in series [2] of 14%. The results for the ED50 in series [3] and in series [4] were more than 80 mg/kg and 20 mg/kg, respectively. In series [6], this compound yielded a Gastric score of 0.7.
